Active and inactive are the calls of the source. No cut-off for these calls is given here.
Tests used:
SW-620 [1] = test: Cell cycle arrest in human SW620 cells assessed as accumulation at G2/M phase at 10 uM after 48 hrs by propidium iodide staining based flow cytometeric analysis (reference value: 16.1 +/- 0.9%); format: functional
SW-620 [2] = test: Cell cycle arrest in human SW620 cells assessed as accumulation at G2/M phase at 5 uM after 48 hrs by propidium iodide staining based flow cytometeric analysis (reference value: 16.1 +/- 0.9%); format: functional
SW-620 [3] = test: Cell cycle arrest in human SW620 cells assessed as accumulation at G1 phase at 10 uM after 48 hrs by propidium iodide staining based flow cytometeric analysis (reference value: 52.7 +/- 0.9%); format: functional
MIA PaCa-2 [4] = test: Antiproliferative activity against human MIAPaCa2 cells after 72 hrs by MTT assay; format: functional, cell-based; conditions: Homo sapiens, MIA PaCa-2, 72 h
Method in brief: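 Monolayer cells in DMEM with 10% FBS, 2 mM L-glutamine, penicillin and streptomycin at 37 °C, 5% CO2. Seeded at 3000-6000 cells/well by doubling time on day 0. Five 10-fold dilutions (0.01–100 µM) were added and incubated 72 h. MTT read-out, converted to percentage growth. IC50 by linear regression between bracketing concentrations. Quadruplicate points, three independent experiments, ANOVA/Tukey p<0.05.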

MIA PaCa-2 [5] = test: Cytostatic activity against human MIAPaCa2 cells at 1 to 10 uM after 72 hrs by MTT assay; format: functional, cell-based
Method in brief: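 Monolayers in DMEM with 10% FBS, 2 mM L-glutamine, penicillin and streptomycin (37 °C, 5% CO2) were seeded at 3000–6000 cells/well on day 0. Five 10-fold dilutions (0.01–100 µM) were added, followed by 72-h incubation and MTT read-out. Absorbances were converted to percentage growth by the NIH formulae. Each point was run in quadruplicate in three experiments; ANOVA with Tukey test.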

Nucleic Acid [6] = test: Binding affinity to calf thymus DNA assessed as change in melting temperature at compound to polynucleotide ratio of 0.5 by UV-VIS spectroscopic analysis; format: nucleic-acid assay; conditions: Bos taurus
Method in brief: (§1)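 ct-DNA alone or with compound at set r = [compound]/[polynucleotide], in cacodylate buffer pH 7.0, I = 0.05 mol dm^-3. Absorbance at 260 nm followed against temperature, ligand absorbance subtracted, curves normalized. Tm is the transition midpoint, from the first-derivative maximum or by tangent method. ΔTm = Tm(complex) − Tm(free DNA), mean of ≥2 runs, error ±0.5 °C.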

Nucleic Acid [7] = test: Binding affinity to calf thymus DNA assessed as change in melting temperature at compound to polynucleotide ratio of 0.1 by UV-VIS spectroscopic analysis; format: nucleic-acid assay; conditions: Bos taurus; method in brief: as §1

- IC50 (MIA PaCa-2 [4]): 0.74 µM
- ΔTm (Nucleic Acid [6]): 8.4 °C
- ΔTm (Nucleic Acid [7]): 2.7 °C
Structure (SMILES): Cl.c1cnc2nc3ccc4ccc(C5=NCCN5)cc4n3c2c1
- Activity (SW-620 [1]): 18.2%
- Activity (SW-620 [2]): 1.5%
- Activity (SW-620 [3]): 39.9%
- Activity (MIA PaCa-2 [5]): Active

Source: ChEMBL document CHEMBL1806443, “Novel imidazo[4,5-b]pyridine and triaza-benzo[c]fluorene derivatives: synthesis, antiproliferative activity and DNA binding studies” (Eur J Med Chem, 2011)
